Assay results: ChEMBL document CHEMBL3596093, “Synthesis and antimicrobial evaluation of 5-aryl-1,2,4-triazole-3-thione derivatives containing a rhodanine moiety” (2015)

What was measured:
Staphylococcus aureus [1] = assay: Antibacterial activity against quinolone-resistant Staphylococcus aureus CCARM 3519 after 24 hrs by two-fold serial dilution method; format: functional; conditions: CCARM 3519, 24 h
Method in brief: (§1)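 Broth microdilution MIC. Bacteria grown to mid-log phase in Mueller-Hinton broth, diluted 1000-fold, about 10^5 CFU/mL. Compounds from DMSO stocks, two-fold serial dilution from a final 64 µg/mL. Incubation at 37 °C for 24 h. Growth read as absorbance at 630 nm on a microplate reader. Run in triplicate.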

Salmonella typhimurium = assay: Antibacterial activity against Salmonella typhimurium 2421 after 24 hrs by two-fold serial dilution method; format: functional, Salmonella enterica subsp. enterica serovar Typhimurium; conditions: Salmonella enterica, 2421, 24 h
Method in brief: (§2)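 Strains grown to mid-log phase in Mueller-Hinton broth, then diluted 1000-fold in the same broth to about 10^5 CFU/mL. Compounds were made up as DMSO stocks and two-fold serially diluted from a final top concentration of 64 µg/mL. Incubation was 37 °C for 24 h. Growth was read as absorbance at 630 nm on a microplate reader. MIC assays were run in triplicate.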

Streptococcus mutans [2] = assay: Bactericidal activity against Streptococcus mutans 3065 after 24 hrs by agar plate method; format: functional; conditions: Streptococcus mutans, 3065, 24 h
Method in brief: (§3)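 Samples of 5 µL from MIC wells with no visible growth were plated onto fresh Mueller-Hinton agar and incubated a further 24 h at 37 °C. MBC is the lowest concentration giving no visible colony growth on the agar. Assays were run in triplicate.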

Staphylococcus aureus [3] = assay: Antibacterial activity against quinolone-resistant Staphylococcus aureus CCARM 3505 after 24 hrs by two-fold serial dilution method; format: functional; conditions: CCARM 3505, 24 h; method in brief: as §1
Staphylococcus aureus [4] = assay: Bactericidal activity against methicillin-resistant Staphylococcus aureus CCARM 3167 after 24 hrs by agar plate method; format: functional; conditions: CCARM 3167, 24 h
Method in brief: (§4)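 5 µL from each well without visible growth plated on fresh Mueller-Hinton agar, then 37 °C for a further 24 h. MBC is the lowest concentration giving no visible colonies. Run in triplicate.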

Staphylococcus aureus [5] = assay: Bactericidal activity against methicillin-resistant Staphylococcus aureus CCARM 3506 after 24 hrs by agar plate method; format: functional; conditions: CCARM 3506, 24 h; method in brief: as §4
Staphylococcus aureus [6] = assay: Antibacterial activity against Staphylococcus aureus KCTC 209 after 24 hrs by two-fold serial dilution method; format: functional; conditions: KCTC 209, 24 h; method in brief: as §2
Staphylococcus aureus [7] = assay: Antibacterial activity against Staphylococcus aureus KCTC 503 after 24 hrs by two-fold serial dilution method; format: functional; conditions: KCTC 503, 24 h; method in brief: as §2
Escherichia coli [8] = assay: Antibacterial activity against Escherichia coli CCARM 1356 after 24 hrs by two-fold serial dilution method; format: functional; conditions: CCARM 1356, 24 h; method in brief: as §2
Staphylococcus aureus [9] = assay: Bactericidal activity against Staphylococcus aureus RN4220 after 24 hrs by agar plate method; format: functional; conditions: RN4220, 24 h; method in brief: as §3
Staphylococcus aureus [10] = assay: Bactericidal activity against Staphylococcus aureus KCTC 503 after 24 hrs by agar plate method; format: functional; conditions: KCTC 503, 24 h; method in brief: as §4
Escherichia coli [11] = assay: Antibacterial activity against Escherichia coli KCTC 1924 after 24 hrs by two-fold serial dilution method; format: functional; conditions: KCTC 1924, 24 h; method in brief: as §2
Pseudomonas aeruginosa [12] = assay: Antibacterial activity against Pseudomonas aeruginosa 2004 after 24 hrs by two-fold serial dilution method; format: functional; conditions: Pseudomonas aeruginosa, 2004, 24 h; method in brief: as §2
Staphylococcus aureus [13] = assay: Bactericidal activity against quinolone-resistant Staphylococcus aureus CCARM 3519 after 24 hrs by agar plate method; format: functional; conditions: CCARM 3519, 24 h; method in brief: as §4
Staphylococcus aureus [14] = assay: Antibacterial activity against methicillin-resistant Staphylococcus aureus CCARM 3167 after 24 hrs by two-fold serial dilution method; format: functional; conditions: CCARM 3167, 24 h; method in brief: as §1
Staphylococcus aureus [15] = assay: Ratio of MBC to MIC for Staphylococcus aureus KCTC 503; format: functional
Method in brief: (§5)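 The ratio divides MBC by MIC for the same strain. MIC comes from two-fold broth microdilution in Mueller-Hinton broth (about 10^5 CFU/mL, 37 °C, 24 h, absorbance at 630 nm). MBC comes from subculturing 5 µL from clear wells onto Mueller-Hinton agar for another 24 h at 37 °C, taken as the lowest concentration with no colonies.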

Streptococcus mutans [16] = assay: Antibacterial activity against Streptococcus mutans 3065 after 24 hrs by two-fold serial dilution method; format: functional; conditions: Streptococcus mutans, 3065, 24 h; method in brief: as §2
Candida albicans [17] = assay: Antifungal activity against Candida albicans 7535 after 24 hrs by two-fold serial dilution method; format: functional; conditions: Candida albicans, 7535, 24 h
Staphylococcus aureus [18] = assay: Antibacterial activity against Staphylococcus aureus RN4220 after 24 hrs by two-fold serial dilution method; format: functional; conditions: RN4220, 24 h; method in brief: as §1
[19] = system: Staphylococcus aureus subsp. aureus RN4220; assay: Ratio of MBC to MIC for Staphylococcus aureus RN4220; format: functional; method in brief: as §5
Pseudomonas aeruginosa [20] = assay: Antibacterial activity against Pseudomonas aeruginosa 2742 after 24 hrs by two-fold serial dilution method; format: functional; conditions: Pseudomonas aeruginosa, 2742, 24 h; method in brief: as §2
Staphylococcus aureus [21] = assay: Bactericidal activity against quinolone-resistant Staphylococcus aureus CCARM 3505 after 24 hrs by agar plate method; format: functional; conditions: CCARM 3505, 24 h; method in brief: as §4
Staphylococcus aureus [22] = assay: Antibacterial activity against methicillin-resistant Staphylococcus aureus CCARM 3506 after 24 hrs by two-fold serial dilution method; format: functional; conditions: CCARM 3506, 24 h; method in brief: as §1
Staphylococcus aureus [23] = assay: Ratio of MBC to MIC for Staphylococcus aureus KCTC 209; format: functional; method in brief: as §5
Escherichia coli [24] = assay: Bactericidal activity against Escherichia coli KCTC 1924 after 24 hrs by agar plate method; format: functional; conditions: KCTC 1924, 24 h; method in brief: as §3
Candida albicans [25] = assay: Fungicidal activity against Candida albicans 7535 after 24 hrs by agar plate method; format: functional; conditions: Candida albicans, 7535, 24 h
Staphylococcus aureus [26] = assay: Bactericidal activity against Staphylococcus aureus KCTC 209 after 24 hrs by agar plate method; format: functional; conditions: KCTC 209, 24 h; method in brief: as §3
Escherichia coli [27] = assay: Ratio of MBC to MIC for Escherichia coli KCTC 1924; format: functional; method in brief: as §5

O=C(O)[C@H](Cc1ccccc1)N1C(=O)/C(=C/c2ccc(/C=N/n3c(-c4ccccc4)n[nH]c3=S)cc2)SC1=S
16 µg/mL: MBC (Streptococcus mutans [2]) | MBC (Staphylococcus aureus [4]) | MBC (Staphylococcus aureus [9])
32 µg/mL: MBC (Staphylococcus aureus [5]) | MBC (Staphylococcus aureus [13]) | MBC (Staphylococcus aureus [21])
<=4: Ratio (Staphylococcus aureus [15])
> 128 µg/mL: MIC (Salmonella typhimurium) | MIC (Escherichia coli [8]) | MIC (Escherichia coli [11]) | MIC (Pseudomonas aeruginosa [12]) | MIC (Pseudomonas aeruginosa [20])
> 64 µg/mL: MIC (Staphylococcus aureus [6]) | MIC (Candida albicans [17])
8 µg/mL: MIC (Staphylococcus aureus [1]) | MIC (Staphylococcus aureus [3]) | MIC (Staphylococcus aureus [7]) | MBC (Staphylococcus aureus [10]) | MIC (Staphylococcus aureus [14]) | MIC (Streptococcus mutans [16]) | MIC (Staphylococcus aureus [18]) | MIC (Staphylococcus aureus [22])
2: Ratio [19]

O=C(O)[C@H](Cc1ccccc1)N1C(=O)/C(=C/c2ccc(/C=N/n3c(-c4ccccc4Cl)n[nH]c3=S)cc2)SC1=S
<=4: Ratio (Staphylococcus aureus [15])
16 µg/mL: MIC (Staphylococcus aureus [1]) | MIC (Staphylococcus aureus [3]) | MIC (Staphylococcus aureus [7]) | MIC (Staphylococcus aureus [14]) | MIC (Streptococcus mutans [16]) | MIC (Staphylococcus aureus [18]) | MIC (Staphylococcus aureus [22])
> 128 µg/mL: MIC (Salmonella typhimurium) | MBC (Streptococcus mutans [2]) | MIC (Escherichia coli [8]) | MIC (Escherichia coli [11]) | MIC (Pseudomonas aeruginosa [12]) | MBC (Staphylococcus aureus [13]) | MIC (Pseudomonas aeruginosa [20]) | MBC (Staphylococcus aureus [21])
32 µg/mL: MBC (Staphylococcus aureus [4]) | MBC (Staphylococcus aureus [9])
2: Ratio [19]
> 64 µg/mL: MIC (Staphylococcus aureus [6]) | MIC (Candida albicans [17])
64 µg/mL: MBC (Staphylococcus aureus [5]) | MBC (Staphylococcus aureus [10])

O=C(O)[C@H](Cc1ccccc1)N1C(=O)/C(=C/c2ccc(/C=N/n3c(-c4cccc(Cl)c4)n[nH]c3=S)cc2)SC1=S
8 µg/mL: MIC (Staphylococcus aureus [1]) | MIC (Staphylococcus aureus [3]) | MBC (Escherichia coli [24]) | MBC (Staphylococcus aureus [4]) | MFC (Candida albicans [25]) | MIC (Staphylococcus aureus [6]) | MIC (Staphylococcus aureus [7]) | MBC (Staphylococcus aureus [9]) | MIC (Escherichia coli [11]) | MIC (Staphylococcus aureus [14]) | MIC (Candida albicans [17]) | MIC (Staphylococcus aureus [18])
4 µg/mL: MIC (Streptococcus mutans [16])
<=4: Ratio (Staphylococcus aureus [15]) | Ratio (Escherichia coli [27])
> 128 µg/mL: MIC (Salmonella typhimurium) | MIC (Escherichia coli [8]) | MIC (Pseudomonas aeruginosa [12]) | MIC (Pseudomonas aeruginosa [20])
2: Ratio (Staphylococcus aureus [23])
32 µg/mL: MBC (Staphylococcus aureus [13]) | MBC (Staphylococcus aureus [21])
16 µg/mL: MBC (Staphylococcus aureus [5]) | MBC (Staphylococcus aureus [26]) | MBC (Staphylococcus aureus [10]) | MIC (Staphylococcus aureus [22])
> 32 µg/mL: MBC (Streptococcus mutans [2])

O=C(O)[C@H](Cc1ccccc1)N1C(=O)/C(=C/c2ccc(/C=N/n3c(-c4ccccc4Br)n[nH]c3=S)cc2)SC1=S
> 64 µg/mL: MIC (Staphylococcus aureus [6]) | MIC (Candida albicans [17])
2: Ratio [19]
32 µg/mL: MBC (Streptococcus mutans [2]) | MBC (Staphylococcus aureus [5]) | MBC (Staphylococcus aureus [13]) | MBC (Staphylococcus aureus [21])
8 µg/mL: MIC (Staphylococcus aureus [1]) | MIC (Staphylococcus aureus [3]) | MIC (Staphylococcus aureus [7]) | MBC (Staphylococcus aureus [10]) | MIC (Staphylococcus aureus [14]) | MIC (Streptococcus mutans [16]) | MIC (Staphylococcus aureus [18])
<=4: Ratio (Staphylococcus aureus [15])
> 128 µg/mL: MIC (Salmonella typhimurium) | MIC (Escherichia coli [8]) | MIC (Escherichia coli [11]) | MIC (Pseudomonas aeruginosa [12]) | MIC (Pseudomonas aeruginosa [20])
16 µg/mL: MBC (Staphylococcus aureus [4]) | MBC (Staphylococcus aureus [9]) | MIC (Staphylococcus aureus [22])

COc1c(N2CCNC(C)C2)c(F)cc2c(=O)c(C(=O)O)cn(C3CC3)c12 (centres undefined) [GATIFLOXACIN]
4 µg/mL: MIC (Staphylococcus aureus [1]) | MIC (Staphylococcus aureus [7]) | MBC (Staphylococcus aureus [10]) | MBC (Staphylococcus aureus [13])
1 µg/mL: MIC (Pseudomonas aeruginosa [12]) | MIC (Pseudomonas aeruginosa [20])
0.5 µg/mL: MIC (Salmonella typhimurium) | MBC (Streptococcus mutans [2]) | MFC (Candida albicans [25]) | MIC (Streptococcus mutans [16]) | MIC (Candida albicans [17])
2 µg/mL: MBC (Escherichia coli [24]) | MBC (Staphylococcus aureus [4]) | MBC (Staphylococcus aureus [5]) | MBC (Staphylococcus aureus [26]) | MIC (Staphylococcus aureus [6]) | MIC (Escherichia coli [11]) | MIC (Staphylococcus aureus [14]) | MIC (Staphylococcus aureus [22])
16 µg/mL: MIC (Escherichia coli [8])
0.25 µg/mL: MBC (Staphylococcus aureus [9]) | MIC (Staphylococcus aureus [18])
8 µg/mL: MIC (Staphylococcus aureus [3]) | MBC (Staphylococcus aureus [21])

COc1c(N2C[C@@H]3CCCN[C@@H]3C2)c(F)cc2c(=O)c(C(=O)O)cn(C3CC3)c12 [MOXIFLOXACIN]
4 µg/mL: MIC (Staphylococcus aureus [1]) | MIC (Staphylococcus aureus [3]) | MBC (Staphylococcus aureus [13]) | MBC (Staphylococcus aureus [21])
128 µg/mL: MIC (Escherichia coli [8])
1 µg/mL: MBC (Staphylococcus aureus [4]) | MBC (Staphylococcus aureus [5]) | MIC (Staphylococcus aureus [14]) | MIC (Staphylococcus aureus [22])
0.5 µg/mL: MIC (Salmonella typhimurium) | MFC (Candida albicans [25]) | MIC (Candida albicans [17])
2 µg/mL: MIC (Staphylococcus aureus [7]) | MBC (Staphylococcus aureus [10]) | MIC (Pseudomonas aeruginosa [12])
0.25 µg/mL: MBC (Streptococcus mutans [2]) | MBC (Staphylococcus aureus [9]) | MIC (Streptococcus mutans [16]) | MIC (Staphylococcus aureus [18])
